Assay outcomes deposited in PubChem BioAssay by several laboratories.
Wee1 stabilizer = blocks degradation of human Wee1 kinase. P30291. HeLa Luc-Wee1K328M stability, luciferase luminescence; 100% = proteasome inhibitor MG132 effect. reporter increase, % at 5 µM. actives 1.2% (n = 220,000). AID 1321;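 active = activation above the mean of all tested compounds plus 3 SD, set per screening run, cut at about 8.8% in these data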;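 also: cells exposed to compound for 20 h before luminescence read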
Target sequence (P30291 whole entry K328M): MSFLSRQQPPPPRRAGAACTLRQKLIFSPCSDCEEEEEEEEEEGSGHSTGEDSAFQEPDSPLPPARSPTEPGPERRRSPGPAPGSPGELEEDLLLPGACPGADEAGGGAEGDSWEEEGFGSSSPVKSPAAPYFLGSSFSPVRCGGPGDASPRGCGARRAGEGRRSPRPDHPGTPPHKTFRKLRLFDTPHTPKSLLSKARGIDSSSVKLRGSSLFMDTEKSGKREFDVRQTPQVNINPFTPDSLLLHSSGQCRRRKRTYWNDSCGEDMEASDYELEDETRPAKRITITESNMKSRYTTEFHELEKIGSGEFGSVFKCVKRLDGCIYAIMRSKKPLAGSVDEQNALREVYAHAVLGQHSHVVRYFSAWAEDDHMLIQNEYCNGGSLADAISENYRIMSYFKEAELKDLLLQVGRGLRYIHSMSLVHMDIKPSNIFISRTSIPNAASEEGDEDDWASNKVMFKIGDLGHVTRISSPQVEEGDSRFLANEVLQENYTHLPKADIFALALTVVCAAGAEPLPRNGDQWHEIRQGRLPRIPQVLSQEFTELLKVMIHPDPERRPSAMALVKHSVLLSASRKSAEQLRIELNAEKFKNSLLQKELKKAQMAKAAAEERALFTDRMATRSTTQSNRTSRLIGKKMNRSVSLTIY
eIF4E-4G inh = blocks eIF4E binding to eIF4G; P63073+Q04637; TR-FRET eIF4E-eIF4GI(517-606) binding, 2 h; inhibition, % at 21.7 µM; actives 0.37% (n = 220,000); AID 782
14-3-3 Bad inh = disrupts binding of bovine 14-3-3 zeta to phospho-Bad peptide; P63103; TR-FRET 14-3-3zeta/Dy647-pBad peptide displacement, 1 h; inhibition, % at 21.7 µM; actives 0.71% (n = 220,000);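 active = inhibition above about 70%, limit read from the data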
p47phox inh = blocks human p47phox regulatory protein of NADPH oxidases | actives 0.53% (n = 220,000) | P14598 | inhibition, % at 24.7 µM | p47phox/p22phox peptide binding, fluorescence polarization, 2 h | AID 1274
RBBP9 inhibitor = inhibitors of human serine hydrolase RBBP9 | recombinant RBBP9, FP-Rh probe fluorescence polarization | actives 0.2% (n = 220,000) | O75884 | inhibition, % at 7.94 µM;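 active = inhibition above the campaign mean of all tested compounds plus 3 SD, cut at about 14% in these data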
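Material: RBBP9 protein. Amount: RBBP9 at 2.5 µM in dispensed solution, before mixing. Schedule: 30 min then 45 min, 25 °C. Medium: Tris buffer pH 8.0, NaCl, Pluronic. Measured by: fluorescence polarization. Measure: percent inhibition from mP, scaled between DMSO and no-protein wells. Replication: one well per compound.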
Wee1 stab conf = human Wee1 degradation inhibition, confirmation; activation, % at 5 µM; shares compounds with Wee1 stabilizer; actives 4% (n = 1,100); HeLa Luc-Wee1K328M degradation, luminescence; vehicle 0%, proteasome-blocked wells 100%; AID 1410; in the data active = activation above about 8.9%
Numbers stand for hits; – = inactive; · = no result given. Compounds with a hit are over-represented: about 2.8% of the library has one in this group of screens.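 The calls were made as follows, unless noted: active = inhibition above about 30% (limit read from the data); inactive = the rest.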

SMILES	Wee1 stabilizer	eIF4E-4G inh	14-3-3 Bad inh	p47phox inh	RBBP9 inhibitor	Wee1 stab conf
O=C(COC(=O)c1c2c(nc3ccccc13)/C(=C/c1ccco1)CC2)NC1CCCC1	–	–	–	–	–	·
O=C(N/N=C/c1ccco1)c1cc(=O)[nH]c2ccccc12	28	–	–	–	–	–
CCn1c(CSc2nc3ccccc3s2)nnc1SCC(N)=O	16	–	–	–	–	–
O=C(NCc1csc(-c2ccccc2)n1)c1cc(F)cc2c1OCOC2	15	–	–	–	–	–
O=C(Nc1ccc(Cl)cn1)Nc1ccccc1Cl	–	–	–	–	–	·
NNC(=O)CNc1ccccc1Cl	11	–	–	–	–	–
O=C(CC1C(=O)NCCN1Cc1ccc(-c2ccccc2)cc1)NCC1CC1 (stereo unspecified)	–	–	–	–	–	·
Cc1ccc(NC(=O)Cn2nnc(-c3ccccc3NC(=O)c3cccs3)n2)cc1	14	–	–	–	–	–
CCc1cc2cc(C)cc(C)c2nc1SCC(=O)Nc1cc(C)on1	11	–	–	–	–	–
CC(C)CCN1CCN(Cc2ccc(C#CC(C)(C)O)s2)CC1CCO (stereo unspecified)	11	–	–	–	–	–
Nc1nnc(/C=C/c2ccccc2)s1	–	–	–	–	–	·
Cc1ccc(NC(=O)COc2ccccc2C=O)cc1Cl	16	–	–	–	–	–
COc1cccc(/C=N/NC(=O)c2cc3c(OC)c(OC)ccc3[nH]2)c1OC	12	–	–	–	–	10
COc1cc(C=C2C(=O)OC(C)(C)OC2=O)ccc1OCC(=O)Nc1ccccc1	15	–	–	–	–	–
COc1cc(C(=O)NCC(=O)OCC(=O)c2ccc[nH]2)cc(OC)c1OC	14	–	–	–	–	–
O=C(O)c1ccc(CSc2nnc(COc3ccccc3)o2)cc1	14	–	–	–	–	–
CC(=O)Nc1ccc(S(=O)(=O)NCc2ccccn2)cc1	–	–	–	–	–	·
Cc1ccc(Cn2ncc3c(N4CCN(c5ccccc5C)CC4)ncnc32)cc1	–	–	–	–	–	·
COC(=O)C(Cc1c[nH]c2ccccc12)NC(=O)c1cccs1 (stereo unspecified)	–	–	–	–	–	·
NC(=O)C1=C[C@H](c2csc3ccccc23)C[C@H](OCCCCO)O1	11	–	–	–	–	–
Nn1c(Nc2ccc(Cl)cc2)nncc1=O	–	–	–	·	–	·
O=C(/C=C/c1ccco1)NC(=S)Nc1cccc(-c2nc3ccccc3s2)c1	13	·	·	·	–	–
O=C(Nc1ccc(OC(F)(F)F)cc1)Nc1cccc([N+](=O)[O-])c1	17	–	–	–	–	–
S=C(NCCN1CCOCC1)Nc1cccc(Cl)c1	15	–	–	–	–	–
Cc1ccc2[nH]c(C(=O)NN=C3CCCCC3)c(-c3ccccc3)c2c1	16	–	–	–	–	–
SMILES	Wee1 stabilizer	eIF4E-4G inh	14-3-3 Bad inh	p47phox inh	RBBP9 inhibitor	Wee1 stab conf
COc1ccccc1N(CC(=O)Nc1c(C)n(C)n(-c2ccccc2)c1=O)S(=O)(=O)c1ccc(C)cc1	–	–	–	–	–	·
COc1ccc([N+](=O)[O-])cc1NC(=O)/C=C/C(=O)O	–	–	–	–	–	·
CC(C)c1ccc(-c2nnc(N)s2)cc1	12	–	–	–	–	–
O=C1C=CC(O)(c2cc(=O)c3c(O)cc(O)cc3o2)C=C1	41	–	–	–	–	69
CC1CCCCC1NC(=O)COC(=O)c1c2c(nc3ccccc13)/C(=C/c1ccco1)CC2 (stereo unspecified)	11	–	–	–	–	–
CC1(C)Nc2ccccc2C(=O)N1NS(=O)(=O)c1ccccc1	11	–	–	–	–	–
CC(C)c1ccccc1NC1=CC(=O)CC(C)(C)C1	–	–	–	–	–	·
O=C(NCCCN1CCOCC1)C(=O)N/N=C/c1ccccc1O	–	–	–	–	–	·
S=C(Nc1cccc(Cl)c1)N1CCN(Cc2ccccc2)CC1	11	–	–	–	–	–
COc1ccc(/C=N/NC(=O)COc2cccc3cccnc23)cc1OC	–	–	–	–	–	·
CCOC(=O)Cn1c(=NC(=O)CSC(C)=O)sc2ccccc21	16	–	–	–	–	–
Nc1ccccc1Nc1cc(-c2ccccc2)nn1-c1ccccc1	–	–	–	–	–	·
CCOC(=O)c1c(-c2ccc(C)o2)csc1NC(=O)CSc1nnc(C)s1	–	–	–	–	–	·
CC(=O)Nc1nc(C)c(CCC2OCCO2)c(=O)[nH]1	11	–	–	–	–	–
COc1ccc(/C=N/NC(=O)CN(c2ccc(OC)cc2)S(=O)(=O)c2ccccc2)cc1	–	–	–	–	–	·
Cc1nnc(NC(=O)Cn2cnc3c2c(=O)n(C)c(=O)n3C)s1	12	–	–	–	–	–
O=C(Nc1nc2c(s1)CCCC2)c1ccc2ncsc2c1	20	–	–	–	–	–
O=C(CCSCc1ccccc1F)NCc1cccs1	11	–	–	–	–	–
O=C(O)CCC(=O)N1N=C(c2ccccc2)CC1c1ccc2nccnc2c1 (stereo unspecified)	13	–	–	–	–	–
CCOC(=O)c1c(-c2ccccc2)oc2ccc(OC(C)=O)cc12	13	–	–	–	–	–
O=C(Nc1ccc(S(=O)(=O)Nc2nccs2)cc1)c1cnc(Cl)c(Cl)c1	19	–	–	–	–	–
O=C(c1ccc(Br)o1)N1CCN(c2ccc3nnc(-c4ccccc4)n3n2)CC1	14	–	–	–	–	–
Cc1ccc(CC2CC(=O)N(CCc3ccccc3)C2=O)cc1 (stereo unspecified)	–	–	–	–	–	·
COc1ccc(CCNC(=O)NC2CCCCC2)cc1OC	–	–	–	–	–	·
Cc1[nH]c2ccccc2c1C(=O)NS(=O)(=O)Nc1ccc(F)cc1	–	–	–	–	–	·
SMILES	Wee1 stabilizer	eIF4E-4G inh	14-3-3 Bad inh	p47phox inh	RBBP9 inhibitor	Wee1 stab conf
Cc1ccc(NC(=O)CN2C(=O)S/C(=C\c3ccc(-c4cccc(C(=O)O)c4C)o3)C2=O)cc1	–	–	–	–	–	·
FC(F)(F)c1cc(-c2cccs2)nc2nc(N3CCOCC3)sc12	12	–	–	–	–	–
N#CCc1ccc(C(=O)c2ccccc2)s1	–	–	–	–	–	·
O=C(O)C1CCN(c2nc(-c3ccccc3)nc3c2oc2ccccc23)CC1	–	–	–	–	–	·
O=c1cc(-c2ccccc2Cl)oc2cc(O)cc(O)c12	–	–	–	–	–	·
Cc1ccc(-c2ncns2)cc1	–	–	–	–	–	·
Cn1c(=O)c2c(nc(NCCO)n2C)n(C)c1=O	–	–	–	–	–	·
O=C(NCc1cccs1)c1cccc(Nc2nc3ccc(Br)cc3[nH]2)c1	15	–	–	–	–	–
